Paper PMC6548570 (Bioorganic & medicinal chemistry, 2019)

Legend:
sigma-2 = sigma-2 (Homo sapiens, UniProt Q5BJF2); test: Radioligand binding assay against sigma-2; conditions: for pKi ± SEM Sigma-2: displacement of [3H]-DTG, <5 = not >50% inhibition at 10 μM single concentration
Mouse liver microsomal = type: in vitro ADME; conditions: 37 °C
Procedure, shortened: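 Mouse liver microsomes (0.4 mg/mL) with NADPH in 0.5 M phosphate buffer, test compound at 10 μM. T0 samples quenched at once with 2 volumes ice-cold acetonitrile; others shaken 60 min at 37 °C, then quenched likewise. Verapamil-HCl as control. After centrifugation, parent quantified by UPLC/MS (SRM). % remaining = (60 min/0 min concentration)×100; duplicate runs, mean reported.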

sigma-1 = sigma-1 (Homo sapiens, UniProt Q99720); test: Radioligand binding assay against sigma-1
sigma-1, sequence (Q99720 whole entry): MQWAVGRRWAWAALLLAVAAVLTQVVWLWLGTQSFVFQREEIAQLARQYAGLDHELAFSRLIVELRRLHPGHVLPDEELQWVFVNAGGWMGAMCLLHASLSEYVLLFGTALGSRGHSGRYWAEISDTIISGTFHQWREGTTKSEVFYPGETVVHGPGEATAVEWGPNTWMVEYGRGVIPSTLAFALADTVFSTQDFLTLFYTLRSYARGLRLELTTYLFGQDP

sigma-2, sequence (Q5BJF2 whole entry): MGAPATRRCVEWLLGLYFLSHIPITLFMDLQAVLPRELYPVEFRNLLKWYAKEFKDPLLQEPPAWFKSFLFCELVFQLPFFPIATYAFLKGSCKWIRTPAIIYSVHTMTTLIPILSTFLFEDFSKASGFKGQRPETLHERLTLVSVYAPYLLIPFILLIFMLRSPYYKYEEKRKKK

Row | SMILES | activity against sigma-2 (in words) (sigma-2) | pKi ± SEM Sigma-2 (sigma-2) | other results
1 | O=C(c1nn(-c2ccccc2)c2c1CC(NCc1ccc(F)cc1)CC2)N1CCCCC1 (stereo not shown) [7aa, (5-((4-Fluorobenzyl)amino)-1-phenyl-4,5,6,7-tetrahydro-1H-indazol-3-yl)(piperidin-1-yl)methanone] | no activity | <5 M | –
2 | O=C(c1nn(-c2ccccc2)c2c1CC(NCc1ccccc1)CC2)N1CCCCC1 (stereo not shown) [7ab, (5-(Benzylamino)-1-phenyl-4,5,6,7-tetrahydro-1H-indazol-3-yl)(piperidin-1-yl)methanone] | – | – | consumption by liver microsomes after 60 minutes (in words) (Mouse liver microsomal): nearly-completely consumed
3 | O=C(c1nn(-c2ccccc2)c2c1CC(NCCc1ccc(C(F)(F)F)cc1)CC2)N1CCCCC1 (stereo not shown) [7ac, (1-Phenyl-5-((4-(trifluoromethyl)phenethyl)amino)-4,5,6,7-tetrahydro-1H-indazol-3-yl)(piperidin-1-yl)methanone] | – | <5 M | –
4 | O=C(c1nn(-c2ccccc2)c2c1CC(NCCc1cccc(O)c1)CC2)N1CCCCC1 (stereo not shown) [7af, (5-((3-Hydroxyphenethyl)amino)-1-phenyl-4,5,6,7-tetrahydro-1H-indazol-3-yl)(piperidin-1-yl)methanone] | – | <5 M | –
5 | O=C(c1nn(Cc2ccccc2)c2c1CC(NCCc1ccncc1)CC2)N1CCCCC1 (stereo not shown) [7ag, (1-Benzyl-5-((2-(pyridin-4-yl)ethyl)amino)-4,5,6,7-tetrahydro-1H-indazol-3-yl)(piperidin-1-yl)methanone] | – | <5 M | –
6 | O=C(c1nn(Cc2ccccc2)c2c1CC(NCc1ccc(F)cc1)CC2)N1CCCCC1 (stereo not shown) [7ah, (1-Benzyl-5-((4-fluorobenzyl)amino)-4,5,6,7-tetrahydro-1H-indazol-3-yl)(piperidin-1-yl)methanone] | – | <5 M | –
7 | O=C(c1c2c(nn1-c1ccccc1)CCC(NCc1ccc(F)cc1)C2)N1CCCCC1 (stereo not shown) [7ba, (5-((4-Fluorobenzyl)amino)-2-phenyl-4,5,6,7-tetrahydro-2H-indazol-3-yl)(piperidin-1-yl)methanone] | – | – | fold more potent against sigma-1 compared to N-1 regioisomer 7aa (sigma-1; N-2 vs N-1 regioisomer): over 5 fold; consumption by liver microsomes after 60 minutes (in words) (Mouse liver microsomal): nearly-completely consumed; fold more potent against sigma-2 compared to N-1 regioisomer 7aa (sigma-2; N-2 vs N-1 regioisomer): > 60 fold
8 | O=C(c1c2c(nn1-c1ccccc1)CCC(NCCc1ccc(C(F)(F)F)cc1)C2)N1CCCCC1 (stereo not shown) [7bc, (2-Phenyl-5-((4-(trifluoromethyl)phenethyl)amino)-4,5,6,7-tetrahydro-2H-indazol-3-yl)(piperidin-1-yl)methanone] | – | <5 M | –
9 | O=C(c1c2c(nn1-c1ccc(F)cc1)CCC(NCc1ccc(F)cc1)C2)N1CCCCC1 (stereo not shown) [7bf, (5-((4-Fluorobenzyl)amino)-2-(4-fluorophenyl)-4,5,6,7-tetrahydro-2H-indazol-3-yl)(piperidin-1-yl)methanone] | – | – | selectivity for sigma-1 against sigma-2 (sigma-1; sigma-1 over sigma-2): over 500 fold
10 | NC(=O)c1ccc(-n2nc3c(c2C(=O)N2CCCCC2)CC(NCCc2ccccc2)CC3)cc1 (stereo not shown) [7bg, 4-(5-(Phenethylamino)-3-(piperidine-1-carbonyl)-4,5,6,7-tetrahydro-2H-indazol-2-yl)benzamide] | – | <5 M | –
11 | CCCn1nc(C(=O)N(C)C)c2c1CCC(OCc1ccc(F)cc1)C2 (stereo not shown) [compound 9, 5-((4-Fluorobenzyl)oxy)-N,N-dimethyl-1-propyl-4,5,6,7-tetrahydro-1H-indazole-3-carboxamide] | completely lost | <5 M | activity against sigma-1 (in words) (sigma-1): completely lost
12 | CCCn1nc(C(=O)N(C)C)c2c1CCC(SCc1ccc(F)cc1)C2 (stereo not shown) [compound 11, 5-((4-Fluorobenzyl)thio)-N,N-dimethyl-1-propyl-4,5,6,7-tetrahydro-1H-indazole-3-carboxamide] | completely lost | <5 M | activity against sigma-1 (in words) (sigma-1): completely lost
13 | CCCn1nc(C(=O)N(C)C)c2c1CCC(NC(=O)c1ccc(F)cc1)C2 (stereo not shown) [compound 13, 5-(4-Fluorobenzamido)-N,N-dimethyl-1-propyl-4,5,6,7-tetrahydro-1H-indazole-3-carboxamide] | complete loss of activity | <5 M | activity against sigma-1 (in words) (sigma-1): complete loss of activity
14 | CCCn1nc(C(=O)N(C)C)c2c1CCC(NS(=O)(=O)c1ccc(F)cc1)C2 (stereo not shown) [compound 14, 5-((4-Fluorophenyl)sulfonamido)-N,N-dimethyl-1-propyl-4,5,6,7-tetrahydro-1H-indazole-3-carboxamide] | complete loss of activity | <5 M | activity against sigma-1 (in words) (sigma-1): complete loss of activity
